In the library only some 2% were active in any assay of this set; here they are far more common.
SIAE inh – human SIAE inhibition, primary screen. Q9HAT2. SIAE FP-Rh probe binding, fluorescence polarization. inhibition, % at 9.66 µM. actives 0.69% (n = 370,000). AID 1053197;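 active = inhibition above a cutoff: mean of compounds within the control limits plus 3 SD of those, cut at about 17% in these data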
PAD4 FP inh – inhibitors of human PAD4. actives 0.41% (n = 330,000). recombinant PAD4, RCA probe fluorescence polarization. inhibition, % at 6.36 µM. Q9UM07;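 active = percent inhibition above a cutoff equal to the mean of all tested compounds plus 3 SD, cut at about 15% in these data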
TDP2 inh – TDP2 (human) inhibition, absorbance primary screen; O95551; recombinant TDP2, T5PNP hydrolysis, p-nitrophenol absorbance 415 nm; inhibition, % at 12.8 µM; actives 0.34% (n = 370,000); AID 720702;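 active = inhibition above the mean of all tested compounds plus 3 SD, set per campaign, cut at about 25% in these data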
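System – recombinant human TDP2 · Quantity – TDP2 enzyme at 120 nM final · Doses – single concentration, 12.8 µM nominal, with 1% DMSO · Incubation – 2 h at 37 °C · Measured by – epi absorbance of p-nitrophenol freed from T5PNP by hydrolysis · Read-out – % inhibition relative to enzyme-containing and enzyme-free wells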
TCR-CD3 inh – human TCR-CD3 binding inhibition | actives 0.37% (n = 360,000) | TAMRA-labeled TCR probe fluorescence, biochemical | inhibition, % at 9.4 µM | AID 651800;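 note: recombinant mutant TCR 2C K166C tagged with TAMRA read by polarization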
mABHD4 FP – inhibitors of mouse ABHD4; purified mABHD4, FP-Rh probe fluorescence polarization; inhibition, % at 8.92 µM; actives 0.54% (n = 370,000);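 active = inhibition exceeding the mean over every tested compound plus 3 SD, cut at about 30% in these data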
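Test system: mABHD4 protein; Read-out basis: % inhibition; Incubation: 45 min + 60 min at 25 °C; Repeats: single replicate; Technique: fluorescence polarization with parallel and perpendicular emission, 525/598 nm; Compound: 8.92 µM, single dose; Benchmarks: full inhibition S159A mutant plus DMSO, zero as sample-well median.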
HTRA1 inh – blocks human HTRA1 serine peptidase | recombinant HTRA1, FP-rhodamine activity-based probe, fluorescence polarization | inhibition, % at 5.96 µM | Q92743 | actives 0.5% (n = 340,000) | AID 504803; in the data active = inhibition above about 36%
Target sequence (Q92743 whole entry, looked up): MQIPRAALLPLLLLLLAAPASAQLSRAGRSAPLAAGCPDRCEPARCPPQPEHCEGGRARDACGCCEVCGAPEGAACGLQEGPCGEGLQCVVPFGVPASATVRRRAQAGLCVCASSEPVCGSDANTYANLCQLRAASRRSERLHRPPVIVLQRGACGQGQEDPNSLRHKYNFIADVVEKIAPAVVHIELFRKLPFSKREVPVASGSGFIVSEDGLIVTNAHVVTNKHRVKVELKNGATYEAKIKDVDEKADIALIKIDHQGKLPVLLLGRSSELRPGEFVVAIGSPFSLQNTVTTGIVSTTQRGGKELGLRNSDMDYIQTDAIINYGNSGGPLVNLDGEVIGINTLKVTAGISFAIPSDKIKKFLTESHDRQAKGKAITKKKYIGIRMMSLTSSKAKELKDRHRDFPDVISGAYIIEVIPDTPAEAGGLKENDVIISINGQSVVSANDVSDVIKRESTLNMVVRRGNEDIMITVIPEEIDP
BSA TAMRA ctr – counter-screen for TCR-CD3 interaction inhibitors: BSA probe | TAMRA-labeled BSA probe fluorescence counterscreen | actives 10% (n = 1,200) | AID 652035 | shares compounds with TCR-CD3 inh | inhibition, % at 9.4 µM; in the data active = inhibition above about 23%
TCR-CD3 conf – TCR-CD3 interaction inhibition, confirmation; shares compounds with TCR-CD3 inh; TAMRA-labeled TCR probe fluorescence binding assay; inhibition, % at 9.4 µM; actives 48% (n = 1,200); AID 652036
ABHD4 confirm – ABHD4 (mouse) inhibition, FP confirmation. shares compounds with mABHD4 FP. purified mABHD4, FP-Rh probe fluorescence polarization. inhibition, % at 8.92 µM. actives 55% (n = 1,800). AID 720658;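 active = mean inhibition across replicates above the hit cutoff set in the primary screen, cut at about 30% in these data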
Numbers stand for hits; i = inactive; nt = no result given; ! = not active in a repeat. Cut-off read from the data, not from the text of the source, unless noted: active = inhibition above about 19%; inactive = the rest.

SMILES	SIAE inh	PAD4 FP inh	TDP2 inh	TCR-CD3 inh	mABHD4 FP	HTRA1 inh	BSA TAMRA ctr	TCR-CD3 conf	ABHD4 confirm
O=C(Nc1ccc(Cl)cc1Cl)O[C@@H]1CC[C@@]23CCCN2C(=O)CCC[C@H]3C1	i	nt	i	nt	i	nt	nt	nt	nt
NC1=NC[C@H](Cc2ccc(O)cc2)N1CCc1cccc(F)c1	i	i	i	33.2	i	i	i	i	nt
COc1ccccc1NS(=O)(=O)c1cccc(C(=O)N/N=C/c2cn(-c3ccccc3)nc2-c2ccccc2)c1	i	i	i	45.0	i	i	i	43.6	nt
Cc1ccc(C(=O)Nc2cccnc2N2CCN(C)CC2)cc1	i	i	i	i	i	i	nt	nt	nt
O=c1cc(Br)c(O)c(Br)cc1Br	i	nt	i	21	31	i	i	i	i
Cc1cc2ccccc2n1CCNC(=O)Cc1ccccc1	i	i	i	i	i	i	nt	nt	nt
COc1ccc2c(n1)Sc1nc3ccccc3nc1N2	i	i	i	48	32	i	i	i	i
Cc1cc(C(=O)N/N=C/c2cc(Cl)cc([N+](=O)[O-])c2O)c2ccccc2n1	i	i	i	36	32	i	i	39	37
Cc1occc1-c1nnc(SC(C)C(=O)Nc2ccccc2F)o1 (centres undefined)	i	nt	i	i	i	i	nt	nt	nt
CCOC1=C2[C@H](c3ccc(CC)cc3)N(S(=O)(=O)c3ccc(C)cc3)C[C@H]2n2c(=O)n(-c3ccccc3)c(=O)n2C1	i	nt	i	i	i	nt	nt	nt	nt
O=S(=O)(Nc1cccc(S(=O)(=O)N2CCCC2)c1)c1ccc(Cl)cc1	i	i	i	i	i	i	nt	nt	nt
CNC(=S)NNC(=O)c1cccn(Cc2ccc(Cl)cc2Cl)c1=O	i	i	i	27.1	i	nt	i	25.8	nt
O=[N+]([O-])c1cccnc1-n1cnc2ccccc21	i	i	i	i	i	i	nt	nt	nt
C/C(=N\NC(=O)c1ccccc1O)C1C(=O)c2ccccc2C1=O	i	i	i	33	46	i	i	42	64
Nc1ccc(N=Nc2ccccc2O)c(N)c1	i	i	i	21	39	nt	i	i	40
C=CCn1c(SCC(=O)NCc2ccco2)nnc1C1CCCCC1	i	i	i	20	i	i	i	i	nt
O=C(CN(C(=O)c1ccccc1)C(=O)c1ccccc1)OCc1ccccc1	i	nt	i	i	i	i	nt	nt	nt
O=C(O)c1ccccc1NS(=O)(=O)c1ccc(NN=Cc2ccc(F)cc2)c([N+](=O)[O-])c1	nt	i	nt	nt	nt	i	nt	nt	nt
Cc1ccc(C)c(N2CCN(C(=O)c3ccc(CS(=O)Cc4cccc(Cl)c4)o3)CC2)c1 (centres undefined)	i	i	i	i	i	i	nt	nt	nt
CC(C)(C)c1cc(C(=O)N/N=C/c2ccc(F)cc2)n(-c2ccccc2)n1	i	i	i	i	i	i	nt	nt	nt
Cc1nc(S/C(=C\c2ccc(-c3ccc(C(=O)O)c(Cl)c3)o2)C(=O)O)n[nH]1	i	nt	i	65	39	i	i	67	54
O=C(NC(NC(=S)Nc1cccc(Cl)c1)C(Cl)(Cl)Cl)OCc1ccccc1 (centres undefined)	i	i	i	24	i	i	i	i	nt
CC(C)CN1C(=O)[C@]2(CC(=O)N(C)C2c2ccccc2)c2cc(-n3cc(-c4ccccc4)nn3)ccc21 (some centres undefined)	i	nt	i	nt	i	nt	nt	nt	nt
CN(CCCC(=O)NCCc1ccccc1)S(=O)(=O)c1ccc([N+](=O)[O-])cc1	i	i	i	i	i	i	nt	nt	nt
COc1ccc(NC(=O)CN2c3cccc4cccc(c34)S2(=O)=O)c(OC)c1	i	i	i	i	i	i	nt	nt	nt
SMILES	SIAE inh	PAD4 FP inh	TDP2 inh	TCR-CD3 inh	mABHD4 FP	HTRA1 inh	BSA TAMRA ctr	TCR-CD3 conf	ABHD4 confirm
O[C@H](COc1cc(F)cc(F)c1)CN1CCC(C(O)(c2ccccc2)c2ccccc2)CC1	i	nt	i	nt	i	nt	nt	nt	nt
COC(=O)c1ccc2nc(C3CCCCC3)c(Cc3ccccc3)n2c1	i	nt	i	i	i	nt	nt	nt	nt
CCC[C@H]1[C@@H](OC(=O)Oc2ccc([N+](=O)[O-])cc2)CC[C@@]23CCCN2C(=O)CCC[C@@H]13	i	nt	i	nt	i	nt	nt	nt	nt
C=CCn1c(=NC(=O)c2ccc(S(=O)(=O)N3CCc4ccccc4C3)cc2)sc2cc(S(N)(=O)=O)ccc21	i	i	i	30.8	i	i	i	31.1	nt
Oc1cccc(CN2CCOCC2)c1O	i	nt	i	27	42	i	i	i	i
C[n+]1cc2c3c(ccc2c2ccc4cc5c(cc4c21)OCO5)OCO3	19	nt	i	20	68	nt	i	24	71
Nc1cnc(Br)cc1Br	i	i	i	i	i	i	nt	nt	nt
COc1cc(OC)c2cc(C(=O)N/N=C/c3cccc(OC)c3O)[nH]c2c1	i	i	i	24	32	i	i	i	58
Oc1ccc(/C=N/n2c(COc3ccccc3)n[nH]c2=S)cc1O	i	i	i	32	36	i	i	22	i
O=C1NC(=S)NC1=Cc1ccco1	i	nt	i	24	33	i	i	21	i
CC(=O)Nc1ccc(-c2csc(Nc3ccccn3)n2)cc1	i	i	i	i	i	i	nt	nt	nt
C=CCN(c1ccccc1)S(=O)(=O)c1ccc2c(c1)oc(=O)n2C	i	i	i	64	i	i	i	i	nt
O=C(OC12CCCN(C1)/C(=C/c1cccnc1)C2)C1CCCCC1 (centres undefined)	i	nt	i	nt	i	nt	nt	nt	nt
COC(=O)c1sc(NC(=O)COc2ccccc2)nc1C	i	i	i	i	i	i	nt	nt	nt
O=C1c2ccc3c4c(ccc(c24)C(=O)N1CCCCO)C(=O)N(CCCCO)C3=O	i	nt	i	34	38	i	40	25	i
FC(F)(F)c1nnc2ccc(N3CCCCC3)nn12	i	i	i	i	i	nt	nt	nt	nt
CC(=O)c1ccc(NC(=S)NCC(c2ccco2)N2CCCC2)cc1 (centres undefined)	i	i	i	i	i	i	nt	nt	nt
Oc1cc(O)cc(C=Cc2ccc(O)c(O)c2)c1	i	nt	i	20.7	i	nt	i	i	nt
N#Cc1c(N(CCO)CCO)nc(N)c2c(N)nc3c(c12)CC(=O)N3CC1CCCO1 (centres undefined)	i	i	i	24.6	i	i	i	i	nt
Cc1cccc(Cn2cc(COC(=O)N3CCOCC3)nn2)c1	i	nt	i	nt	i	nt	nt	nt	nt
Cc1ccccc1CNC(=O)c1ccccc1SCC(=O)NCc1ccco1	i	nt	i	i	i	i	nt	nt	nt
